Laboratory results as given in ChEMBL document CHEMBL1148810, “Design, synthesis, and preliminary pharmacological evaluation of new quinoline derivatives as nicotinic ligands” (J Med Chem, 2007).
pKi: −log10 of the molar value. Active and inactive are the calls of the source.

Key:
[1] = target: Neuronal acetylcholine receptor subunit alpha-7 (Rattus norvegicus, UniProt Q05941); assay: Displacement of [3H]alpha-bungarotoxin from alpha-7 nAChR in rat cerebral cortex; type: tissue-based
[2] = target: T1, Neuronal acetylcholine receptor; alpha4/beta2 (Rattus norvegicus, UniProt P09483+P12390); assay: Displacement of [3H]epibatidine from alpha-4-beta-2 nAChR in rat cerebral cortex; type: tissue-based
T1 sequence (P09483 whole entry): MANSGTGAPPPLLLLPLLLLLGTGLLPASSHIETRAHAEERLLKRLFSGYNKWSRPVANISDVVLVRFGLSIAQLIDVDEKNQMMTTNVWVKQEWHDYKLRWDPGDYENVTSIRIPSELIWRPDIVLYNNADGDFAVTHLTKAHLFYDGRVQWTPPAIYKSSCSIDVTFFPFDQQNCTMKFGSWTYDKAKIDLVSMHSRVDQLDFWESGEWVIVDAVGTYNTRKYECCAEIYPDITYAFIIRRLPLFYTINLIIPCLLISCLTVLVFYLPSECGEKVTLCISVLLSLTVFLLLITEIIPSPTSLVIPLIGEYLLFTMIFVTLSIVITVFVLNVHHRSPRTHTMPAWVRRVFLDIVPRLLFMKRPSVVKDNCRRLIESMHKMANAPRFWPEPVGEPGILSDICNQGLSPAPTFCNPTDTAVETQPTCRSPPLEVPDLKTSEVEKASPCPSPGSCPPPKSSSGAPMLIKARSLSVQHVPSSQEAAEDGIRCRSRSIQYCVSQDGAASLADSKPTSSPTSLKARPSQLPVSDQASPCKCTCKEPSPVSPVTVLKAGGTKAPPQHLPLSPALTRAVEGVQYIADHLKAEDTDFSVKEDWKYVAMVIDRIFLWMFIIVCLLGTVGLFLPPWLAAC
T1 sequence (P12390 whole entry): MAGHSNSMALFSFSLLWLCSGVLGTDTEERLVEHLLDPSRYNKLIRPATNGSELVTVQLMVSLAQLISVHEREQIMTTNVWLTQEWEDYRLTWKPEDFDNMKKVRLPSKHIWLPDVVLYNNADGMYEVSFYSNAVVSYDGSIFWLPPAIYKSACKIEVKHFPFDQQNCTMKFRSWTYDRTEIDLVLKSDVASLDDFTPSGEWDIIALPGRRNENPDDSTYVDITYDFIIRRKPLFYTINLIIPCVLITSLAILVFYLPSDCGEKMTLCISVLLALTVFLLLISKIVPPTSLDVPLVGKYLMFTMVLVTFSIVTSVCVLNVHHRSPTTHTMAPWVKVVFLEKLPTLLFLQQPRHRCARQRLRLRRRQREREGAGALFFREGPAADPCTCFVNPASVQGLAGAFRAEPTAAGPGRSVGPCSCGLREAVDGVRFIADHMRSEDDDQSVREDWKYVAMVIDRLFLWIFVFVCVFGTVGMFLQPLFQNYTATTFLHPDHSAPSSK
Outline: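 Rat cerebral cortex was used in competition binding against [³H]-epibatidine, with amines tested as oxalate salts. Ki values were derived, and subtype selectivity was taken from comparison with Ki values obtained on the same tissue.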

[3] = target: T1, Neuronal acetylcholine receptor; alpha4/beta2; assay: Displacement of [3H]cytisine from alpha-4-beta-2 nAChR in rat cerebral cortex; type: tissue-based
Outline: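 Rat cerebral cortex membranes labelled with [³H]-cytisine, which marks α4β2* receptors. Compounds were tested for displacement up to 10 µM, with amines used as oxalate salts. Ki values were determined.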

Mus musculus = assay: Analgesic activity in mouse at 5 mg/kg, ip by hot plate test […]; type: functional, organism-based; set-up: dose 5 mg/kg
Outline: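 Mice were placed on a stainless steel surface held at 52.5 ± 0.1 °C, and dosing was i.p. at 5 mg/kg. Paw-licking latency (s) was timed by stopwatch before and 15, 30, 45 and 60 min after dosing. Mice with pretest scores below 12 or above 18 s were excluded, and the cutoff was 45 s. Ten mice per group; mean ± SEM.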

Neuronal acetylcholine receptor subunit alpha-7, sequence (Q05941 whole entry): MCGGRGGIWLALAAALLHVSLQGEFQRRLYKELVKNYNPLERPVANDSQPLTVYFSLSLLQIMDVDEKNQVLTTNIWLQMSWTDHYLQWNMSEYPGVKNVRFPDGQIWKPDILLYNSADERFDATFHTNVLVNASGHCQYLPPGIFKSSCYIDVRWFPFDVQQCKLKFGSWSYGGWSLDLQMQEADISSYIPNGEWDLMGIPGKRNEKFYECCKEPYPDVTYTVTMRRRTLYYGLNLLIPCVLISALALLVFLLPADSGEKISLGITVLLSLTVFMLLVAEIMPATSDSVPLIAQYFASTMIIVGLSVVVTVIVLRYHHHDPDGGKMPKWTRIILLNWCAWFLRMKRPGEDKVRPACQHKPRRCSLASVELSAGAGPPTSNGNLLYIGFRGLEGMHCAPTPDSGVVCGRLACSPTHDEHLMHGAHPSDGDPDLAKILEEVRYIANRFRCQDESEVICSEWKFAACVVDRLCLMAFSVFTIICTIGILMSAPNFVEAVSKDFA

**Q.** `C[N+](C)(C)CCC#Cc1ccc2ncccc2c1` was tested. Which pKi [1] did it give?
**A.** The pKi was 6.85.

**Q.** What about the pKi [2] of the same compound?
**A.** The pKi was 5.17.

**Q.** How did the pKi [3] turn out when `CN1CCC[C@H]1c1ccc2ncccc2c1` was run?
**A.** Its pKi is 7.05.

**Q.** What about the pKi [1] of the same compound?
**A.** Its pKi is 4.38.

**Q.** What about the pKi [2] of the same compound?
**A.** Its pKi is 6.91.

**Q.** Which results are given for `C[N+]1(C)CCC[C@H]1c1ccc2ncccc2c1`?
**A.** pKi [3]: 7.80; pKi [1]: 5.80; Activity (Mus musculus): Active; pKi [2]: 7.38

**Q.** Which results are given for `C[N+]1(C)CCCC1c1ccc2ncccc2c1` (racemic)?
**A.** pKi [3]: 7.35; Activity (Mus musculus): Dose-dependent effect

**Q.** With `CN1CCCC1c1ccc2ncccc2c1` (racemic) as the compound, how does the pKi [3] read?
**A.** The pKi was 6.88.

**Q.** And the Activity (Mus musculus)?
**A.** The Activity was “Dose-dependent effect”.

**Q.** With `C[N+]1(C)CCC[C@@H]1c1ccc2ncccc2c1` as the compound, how does the pKi [3] read?
**A.** Its pKi is 6.66.

**Q.** What about the pKi [1] of the same compound?
**A.** Its pKi is 7.05.

**Q.** What about the pKi [2] of the same compound?
**A.** The pKi was 5.85.

**Q.** `CN1CCC[C@@H]1c1ccc2ncccc2c1` was tested. Which pKi [3] did it give?
**A.** The pKi was 5.71.

**Q.** And the pKi [1]?
**A.** Its pKi is 5.09.

**Q.** And the pKi [2]?
**A.** The pKi was 5.68.
